{"data": "Published values gathered from unrelated publications", "target": "Serine/threonine-protein kinase D3 (PRKD3, Homo sapiens, UniProt O94806)", "Sequence (O94806 1-890, as in one of the studies)": "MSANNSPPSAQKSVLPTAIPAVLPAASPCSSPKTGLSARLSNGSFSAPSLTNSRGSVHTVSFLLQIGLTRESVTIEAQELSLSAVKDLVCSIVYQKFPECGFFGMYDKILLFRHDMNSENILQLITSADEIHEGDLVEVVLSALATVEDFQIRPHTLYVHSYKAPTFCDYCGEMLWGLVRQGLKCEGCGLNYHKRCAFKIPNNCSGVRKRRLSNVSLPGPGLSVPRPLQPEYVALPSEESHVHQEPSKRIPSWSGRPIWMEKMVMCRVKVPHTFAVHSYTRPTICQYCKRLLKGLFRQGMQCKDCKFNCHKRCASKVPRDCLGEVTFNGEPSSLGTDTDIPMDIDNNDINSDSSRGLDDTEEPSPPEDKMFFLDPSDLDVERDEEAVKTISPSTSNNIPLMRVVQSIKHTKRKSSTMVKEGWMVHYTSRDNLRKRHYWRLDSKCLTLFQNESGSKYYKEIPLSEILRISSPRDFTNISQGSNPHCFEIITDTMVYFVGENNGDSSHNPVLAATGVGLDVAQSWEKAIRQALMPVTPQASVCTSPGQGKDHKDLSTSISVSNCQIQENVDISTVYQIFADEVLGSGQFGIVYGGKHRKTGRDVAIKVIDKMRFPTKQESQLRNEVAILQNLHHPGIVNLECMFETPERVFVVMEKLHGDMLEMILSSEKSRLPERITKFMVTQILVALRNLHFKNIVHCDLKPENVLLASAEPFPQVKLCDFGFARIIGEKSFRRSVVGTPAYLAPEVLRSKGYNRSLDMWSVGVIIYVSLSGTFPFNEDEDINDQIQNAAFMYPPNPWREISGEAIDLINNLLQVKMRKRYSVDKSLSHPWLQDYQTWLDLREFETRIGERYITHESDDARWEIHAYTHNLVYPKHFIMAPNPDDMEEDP", "note": "Compare with care: the assays were run in different laboratories."}
{"SMILES": "COc1cc2c(Nc3ccc(Br)cc3F)ncnc2cc1OCC1CCN(C)CC1", "test": "cell-free assay", "setting": "0.5 µM", "measurement": "remaining signal", "value": "91.7%"}
{"SMILES": "CC/C(=N\\NC(=O)NCc1cccc(O)c1)c1ccc(O)c(C)c1O", "test": "enzyme activity, inhibitor", "setting": "0.1 µM", "measurement": "inhibition", "value": "2.2%"}
{"SMILES": "Cn1c2c(Cl)c(Cl)ccc2c2cc[nH]c(=O)c21", "test": "thermal stability, DSF", "setting": "10 µM", "measurement": "ΔTm", "value": "2.2 °C"}
{"SMILES": "Cc1nc(N2CC[C@@H](O)C2)ncc1-c1cc(C(F)(F)F)cc2[nH]ncc12", "test": "binding, competition with immobilised ligand", "setting": "1 µM", "measurement": "remaining binding", "value": "100%"}
{"SMILES": "Cc1ccc(C(=O)NCc2ccsc2)cc1C#Cc1cn(C(C)C)c2ncnc(N)c12", "test": "enzyme activity, inhibitor", "setting": "1 µM", "measurement": "activity vs control", "value": "101%"}
{"SMILES": "CN1CC(Oc2cnc(C#N)cc2-c2ccn3nc(NC(=O)C4CC4)cc3c2)C1", "test": "enzyme activity, inhibitor", "setting": "1 µM", "measurement": "inhibition", "value": "-13%"}
{"SMILES": "c1ccc(CNc2nc(N3CCOc4ccccc43)nc3c2CCCC3)cc1", "test": "target engagement in cells, inhibitor, chemoproteomics", "setting": "20 mM", "measurement": "inhibition", "value": "2.8%"}
{"SMILES": "O=C(Nc1ccc(Oc2ccc(F)cc2)cc1)N1CCc2ncccc2[C@H]1c1ccc(F)cc1", "test": "cell-free assay, competition with immobilised ligand", "setting": "1 µM", "measurement": "remaining binding", "value": "98%"}
{"SMILES": "CCN1CCN(Cc2ccc(NC(=O)c3ccc(C)c(Oc4ccnc5[nH]ccc45)c3)cc2C(F)(F)F)CC1", "test": "target engagement in cells, inhibitor, chemoproteomics", "test system": "Huh-7", "setting": "1 µM", "measurement": "inhibition", "value": "-12.7%"}
{"SMILES": "Cn1c2c(c3ccc(Cl)c(Cl)c31)C(C#N)C(C)(C)NC2=O (stereo not drawn)", "test": "thermal stability, DSF", "setting": "10 µM", "measurement": "ΔTm", "value": "1.9 °C"}
{"SMILES": "COc1cccc2c(NCc3ccccc3)nc(-n3c(N)nc4ccccc43)nc12", "test": "target engagement in cells, inhibitor, chemoproteomics", "setting": "20 mM", "measurement": "inhibition", "value": "-8.9%"}
{"SMILES": "Cc1sc(C(=O)NC2COC2)cc1-n1cc(NC(=O)Nc2c(F)cccc2Cl)cn1", "test": "enzyme activity, inhibitor", "setting": "10 µM", "measurement": "remaining activity", "value": "105%"}
{"SMILES": "CNC(=O)Nc1ccc2c(c1)CC[C@@]21OC(=O)N(CC(=O)N(Cc2ccc(F)cc2)[C@@H](C)C(F)(F)F)C1=O", "test": "cell-free assay, competition with immobilised ligand", "setting": "1 µM", "measurement": "remaining binding", "value": "100%"}
{"SMILES": "CNc1cccc2cc(C(=O)Nc3ccc(C(=O)O)cc3)c(=O)[nH]c12", "test": "enzyme activity, inhibitor", "setting": "10 µM", "measurement": "inhibition", "value": "-1%"}
{"SMILES": "N#CCCc1ccc2c(c1)-c1[nH]c3ccc([N+](=O)[O-])cc3c1CC(=O)N2", "test": "cell-free assay", "setting": "0.5 µM", "measurement": "remaining signal", "value": "84%"}
{"SMILES": "CO[C@@H](C)c1c(Nc2ccc([C@@H](N(C)C(=O)C3CCS(=O)(=O)CC3)C(F)(F)F)cc2)cnc2cc(Cl)nn12", "test": "cell-free assay, competition with immobilised ligand", "setting": "1 µM", "measurement": "remaining binding", "value": "93%"}
{"SMILES": "COc1cc(Cl)c(C(=O)N[C@@H](CN[C@H]2CC[C@@H](N)CC2)Cc2ccc(C#N)cc2)cc1-c1ccc(CN[C@H](C)c2ccc(C)cc2)o1", "test": "enzyme activity, inhibitor", "setting": "1 µM", "measurement": "remaining activity", "value": "93%"}
{"SMILES": "O=C(NC[C@@H]1[C@H]2CN(C(=O)OCc3cc(C(F)(F)F)cc(C(F)(F)F)c3)C[C@@H]12)c1ccc2[nH]nnc2c1", "test": "cell-free assay, competition with immobilised ligand", "setting": "1 µM", "measurement": "remaining binding", "value": "83%"}
{"SMILES": "O=C1NC(=O)c2cc(Nc3ccc(F)cc3)c(Nc3ccc(F)cc3)cc21", "test": "cell-free assay", "setting": "0.5 µM", "measurement": "remaining signal", "value": "96.7%"}
{"SMILES": "CC(C)(C)c1nc(-c2cccc(NS(=O)(=O)c3c(F)cccc3F)c2F)c(-c2ccnc(N)n2)s1", "test": "enzyme activity, inhibitor, radiometric", "setting": "1 µM", "measurement": "remaining activity", "value": "100%"}
{"SMILES": "O=C(O)c1cc(-c2ccc(C3CCNCC3)cc2)c2ccc(-c3ccc(C(F)(F)F)cc3)cc2c1", "test": "cell-free assay, competition with immobilised ligand", "setting": "1 µM", "measurement": "remaining binding", "value": "100%"}
{"SMILES": "Cn1c2c(Cl)c(Cl)ccc2c2cc(N)[nH]c(=O)c21", "test": "thermal stability, DSF", "setting": "10 µM", "measurement": "ΔTm", "value": "1 °C"}
{"SMILES": "CC(C)(O)c1cncc(-c2nc3ccc(F)cc3n2C2CC2)c1", "test": "cell-free assay, competition with immobilised ligand", "setting": "1 µM", "measurement": "remaining binding", "value": "100%"}
{"SMILES": "COc1cc2ncnc(Nc3ccc(Oc4ccccc4)cc3C)c2cc1OC", "test": "enzyme activity, inhibitor", "setting": "1 µM", "measurement": "inhibition", "value": "10%"}
